Measured values as given in ChEMBL document CHEMBL1138845, “Design of non-nucleoside inhibitors of HIV-1 reverse transcriptase with improved drug resistance properties. 2” (J Med Chem, 2004).

What was measured:
HeLa [1] = assay: Inhibitory concentration against human immunodeficiency virus type 1 (with V106A/Y181C resistant mutation) was determined in HeLa-CD4 MAGI assay; assay type: functional, cell-based
In short: (§1)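 Tested against a panel of recombinant, isogenic HIV-1 viruses, wild type and NNRTI-resistant strains carrying engineered single or double RT mutations. The readout was IC50.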

MT4 [2] = assay: Inhibitory concentration against wild type human immunodeficiency virus type 1 was determined by MT-4 assay; assay type: functional, cell-based
HeLa [3] = assay: Inhibitory concentration against human immunodeficiency virus type 1 (with K103N resistant mutation) was determined in HeLa-CD4 MAGI assay; assay type: functional, cell-based; in short: as §1
HeLa [4] = assay: Inhibitory concentration against human immunodeficiency virus type 1 (with V108I/Y181C resistant mutation) was determined in HeLa-CD4 MAGI assay; assay type: functional, cell-based; in short: as §1
HeLa [5] = assay: Inhibitory concentration against human immunodeficiency virus type 1 (with Y188C resistant mutation) was determined in HeLa-CD4 MAGI assay; assay type: functional, cell-based; in short: as §1
HeLa [6] = assay: Inhibitory concentration against human immunodeficiency virus type 1 (with K103N/Y181C resistant mutation) was determined in HeLa-CD4 MAGI assay; assay type: functional, cell-based; in short: as §1
HeLa [7] = assay: Inhibitory concentration against human immunodeficiency virus type 1 (with Y181C resistant mutation) was determined in HeLa-CD4 MAGI assay; assay type: functional, cell-based; in short: as §1
MT4 [8] = assay: Ratio of cytotoxic concentration to that of inhibitory concentration as selectivity index was determined by MT-4 assay; assay type: functional, Homo sapiens
In short: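 Index is the IC50 in uninfected MT4 cells divided by the antiviral IC50 in MT4 cells infected with wild-type HIV-1 or the nevirapine-resistant strain carrying RT mutation Y181C.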

HeLa [9] = assay: Inhibitory concentration against human immunodeficiency virus type 1 (with V106A resistant mutation) was determined in HeLa-CD4 MAGI assay; assay type: functional, cell-based; in short: as §1
HeLa [10] = assay: Inhibitory concentration against human immunodeficiency virus type 1 (with V108I resistant mutation) was determined in HeLa-CD4 MAGI assay; assay type: functional, cell-based; in short: as §1
HeLa [11] = assay: Inhibitory concentration against human immunodeficiency virus type 1 (with K103N/V108I resistant mutation) was determined in HeLa-CD4 MAGI assay; assay type: functional, cell-based; in short: as §1
HeLa [12] = assay: Inhibitory concentration against human immunodeficiency virus type 1 (with G190A resistant mutation) was determined in HeLa-CD4 MAGI assay; assay type: functional, cell-based; in short: as §1
MT4 [13] = assay: Inhibitory concentration against nevirapine resistant strain (with Y181C mutation in HIV-1 RT gene) of human immunodeficiency virus type 1 was determined by MT-4 assay; assay type: functional, cell-based
[14] = system: Human immunodeficiency virus 1; assay: Inhibitory concentration against wild type human immunodeficiency virus type 1 was determined by recombinant virus assay; assay type: functional, organism-based
In short: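 Isogenic recombinant HIV-1 carrying wild-type RT, tested in parallel with a panel of NNRTI-resistant RT mutants built on the same background; activity reported as IC50.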

HeLa [15] = assay: Inhibitory concentration against human immunodeficiency virus type 1 (with K103N/G190A resistant mutation) was determined in HeLa-CD4 MAGI assay; assay type: functional, cell-based; in short: as §1

| SMILES | IC50 (HeLa [1]) [nM] | IC50 (MT4 [2]) [nM] | IC50 (HeLa [3]) [nM] | IC50 (HeLa [4]) [nM] | IC50 (HeLa [5]) [nM] | IC50 (HeLa [6]) [nM] | IC50 (HeLa [7]) [nM] | Ratio (MT4 [8]) | IC50 (HeLa [9]) [nM] | IC50 (HeLa [10]) [nM] | IC50 (HeLa [11]) [nM] | IC50 (HeLa [12]) [nM] | IC50 (MT4 [13]) [nM] | IC50 [14] [nM] | IC50 (HeLa [15]) [nM] |
| --- | --- | --- | --- | --- | --- | --- | --- | --- | --- | --- | --- | --- | --- | --- | --- |
| CC(C)c1c(O)nc2ccc(Cl)cc2c1OCC1CCC1 | 1900 | 29 | 560 | 440 | 32 | > 2000 | 210 | >500 | 380 | 79 | > 2000 | 9 | 230 | 15 | 560 |
| CC(C)c1c(OC2CCCCC2)c2cc(Cl)ccc2[nH]c1=O | 430 | 23 | 170 | ~800 | 12 | > 2000 | 1400 | >40000 | 1100 | 110 | > 2000 | 27 | 360 | 38 | 190 |
| CCCc1c(OC2CCCCC2)c2cc(Cl)ccc2[nH]c1=O | 1100 | 58 | > 2000 | 900 | 12 | > 2000 | 470 | >5000 | 980 | 180 | ~2000 | 54 | 760 | 32 | 1000 |
| N#Cc1c(O)nc2ccccc2c1OCC1CCC1 | > 2000 | > 8000 | > 2000 | > 2000 | > 2000 | > 2000 | > 2000 | >8000 | > 2000 | > 2000 | > 2000 | > 2000 | > 8000 | > 2000 | > 2000 |
| CCCc1c(O)nc2ccc(C#N)cc2c1OC1CCCC1 | > 2000 | 120 | > 2000 | > 2000 | 52 | > 2000 | 1700 | >40000 | 1300 | 240 | > 2000 | 1 | 2000 | 65 | > 2000 |
| CCC(C)c1c(O)nc2ccc(Cl)cc2c1OC1CCCC1 (stereo unspecified) | ~2000 | 9 | 970 | > 2000 | 670 | > 2000 | 320 | >40000 | > 2000 | 1100 | > 2000 | ~2000 | 290 | 9.3 | > 2000 |
| CC(C)c1c(O)nc2ccc(Cl)cc2c1OC#CC1CC1 | 120 | 24 | 320 | 120 | 18 | 620 | 39 | >8000 | 57 | 36 | 1200 | 3 | 31 | 16 | 52 |
| O=C1Nc2ccc(Cl)cc2[C@@](C#CC2CC2)(C(F)(F)F)O1 [EFAVIRENZ] | 3 |  | 23 | 3 | 1 | 43 | 2 |  | 1 |  |  | 7 |  |  | 552 |
| CCCc1c(O)nc2cc(OC)ccc2c1OCC1CCC1 | > 2000 | > 8000 | > 2000 | > 2000 | > 2000 | > 2000 | > 2000 | >8000 | > 2000 | > 2000 | > 2000 | > 2000 | > 8000 | > 2000 | > 2000 |
| CCCc1c(O)nc2ccc(OC(F)(F)F)cc2c1OC1CCCC1 | > 2000 | 380 | > 2000 | > 2000 | 360 | > 2000 | 990 | >40000 | > 2000 | 300 | > 2000 | 47 | 2500 | 270 | > 2000 |
| CC(C)c1c(OC#CC2CC2)c2cc(F)ccc2[nH]c1=O | 220 |  | 400 | 11 | 23 | 620 | 15 | 16000 | 150 | 26 | 720 | 5 | 25 | 10 | 100 |
| CCCc1c(O)nc2ccc(C)cc2c1OC1CCCC1 | > 2000 | 970 | > 2000 | > 2000 | 240 | > 2000 | 410 | >40000 | > 2000 | 710 | > 2000 | 150 | 6400 | 400 | > 2000 |
| CCCc1c(O)nc2ccc(Cl)cc2c1OC#CC1CC1 | 120 | 109 | > 2000 | 230 | 70 | 1800 | 92 | >8000 | 220 | 60 | 1400 | 15 | 120 | 38 | 300 |
| CCCc1c(O)nc2ccc(F)cc2c1OCC1CCC1 | 1700 | 69 | 1800 | 560 | 60 | > 2000 | 240 | >8000 | 1700 | 290 | > 2000 | 46 | 190 | 63 | > 2000 |
| CC(C)Nc1cccnc1N1CCN(C(=O)c2cc3cc(NS(C)(=O)=O)ccc3[nH]2)CC1 [DELAVIRDINE] | 10000 |  | 2650 | 10000 | 124 | 1250 |  |  | 870 | 97 | 3400 | 35 |  | 159 | 8000 |
| CCCc1c(O)nc2ccc(Cl)cc2c1OCC1CCC1 | 630 | 72 | 980 | 600 | 16 | > 2000 | > 2000 | >40000 | 124 | 77 | > 2000 | 15 | 390 | 36 | 1300 |
| CCc1c(O)nc2ccc(Cl)cc2c1OC1CCCC1 | ~1000 | 78 | > 2000 | 780 | 54 | > 2000 | 6 | >40000 | > 2000 | 260 | > 2000 | 12 | 1020 | 72 | 640 |
| Cc1ccnc2c1NC(=O)c1cccnc1N2C1CC1 [NEVIRAPINE] | > 10000 |  |  | > 10000 |  | > 50000 | > 10000 |  | ~10000 |  |  | > 10000 |  | 89 |  |
